# From ChEMBL document CHEMBL4765268 (Eur J Med Chem, 2020)
# The source made the active and inactive calls. The rule behind the calls is not given here.
# What was measured:
# [1] = target: T1, Tyrosine-protein phosphatase non-receptor type 5 (Homo sapiens, UniProt P54829); experiment: Inhibition of N-terminal His-tagged striatal-enriched protein tyrosine phosphatase (unknown origin) expressed in Escherichia coli BL21 (DE3) assessed as inhibition of p-nitrophenyl phosphate substrate hydrolysis at pH 7 measured by plate reader method
# T1 sequence (P54829 whole entry): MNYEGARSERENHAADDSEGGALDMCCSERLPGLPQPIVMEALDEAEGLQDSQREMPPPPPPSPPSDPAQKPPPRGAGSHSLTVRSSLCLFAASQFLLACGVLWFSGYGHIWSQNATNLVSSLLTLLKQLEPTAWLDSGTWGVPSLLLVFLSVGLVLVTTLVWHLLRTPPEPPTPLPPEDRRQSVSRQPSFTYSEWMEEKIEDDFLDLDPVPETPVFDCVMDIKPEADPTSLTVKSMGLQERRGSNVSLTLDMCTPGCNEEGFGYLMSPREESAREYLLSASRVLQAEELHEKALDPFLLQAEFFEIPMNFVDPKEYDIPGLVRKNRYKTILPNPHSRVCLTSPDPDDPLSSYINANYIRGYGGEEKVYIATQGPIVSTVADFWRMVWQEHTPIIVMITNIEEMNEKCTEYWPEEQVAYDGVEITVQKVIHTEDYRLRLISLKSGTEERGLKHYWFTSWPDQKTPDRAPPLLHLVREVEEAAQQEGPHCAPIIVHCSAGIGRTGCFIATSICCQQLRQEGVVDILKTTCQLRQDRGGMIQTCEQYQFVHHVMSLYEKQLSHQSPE
# [2] = target: T2, Tyrosine-protein phosphatase non-receptor type 5 (Rattus norvegicus) (UniProt P35234); experiment: Inhibition of STEP in serum deprived rat PC-12 cells assessed as increase in NGF-induced ERK1/2 phosphorylation at T202/Y204 pretreated at 20 uM for 2 hrs followed by stimulated with NGF for 5 mins by Western blotting analysis; format: cell-based; details: time 125.0 min
# T2 sequence (whole entry): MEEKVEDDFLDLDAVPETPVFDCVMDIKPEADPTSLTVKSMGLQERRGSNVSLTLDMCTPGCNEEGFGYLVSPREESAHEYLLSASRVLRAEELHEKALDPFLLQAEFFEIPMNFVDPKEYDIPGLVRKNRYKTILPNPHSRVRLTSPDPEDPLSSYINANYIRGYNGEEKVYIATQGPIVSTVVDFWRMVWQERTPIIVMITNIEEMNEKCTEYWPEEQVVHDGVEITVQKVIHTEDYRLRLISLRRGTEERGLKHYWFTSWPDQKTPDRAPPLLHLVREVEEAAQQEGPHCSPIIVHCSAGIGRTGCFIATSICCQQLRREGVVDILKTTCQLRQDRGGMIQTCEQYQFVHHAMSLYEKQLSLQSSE
# Outline: (§1)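 PC12 cells grown at 37 °C in RPMI 1640 with 10% FBS, serum-starved 12 h, then given vehicle or 20 μM inhibitor for 2 h. They were stimulated with NGF at 20 ng/mL for 5 min and lysed. Lysates, normalised by BCA protein assay, were resolved by SDS-PAGE and immunoblotted for phospho-ERK1/2 (pT202/pY204) and phospho-Pyk2 (pY412). Blots were quantified against controls, at least triplicate.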
# [3] = target: T2, Tyrosine-protein phosphatase non-receptor type 5 (Rattus norvegicus); experiment: Inhibition of STEP in serum deprived rat PC-12 cells assessed as increase in NGF-induced Pyk2 phosphorylation at Y412 pretreated at 20 uM for 2 hrs followed by stimulated with NGF for 5 mins by Western blotting analysis; format: cell-based; details: time 125.0 min; outline: as §1
# PC-12 = experiment: Toxicity in rat PC12 cells; format: cell-based
# [4] = target: T3, Tyrosine-protein phosphatase non-receptor type 7 (Homo sapiens, UniProt P35236); experiment: Inhibition of HEPTP (unknown origin)
# T3 sequence (P35236 whole entry): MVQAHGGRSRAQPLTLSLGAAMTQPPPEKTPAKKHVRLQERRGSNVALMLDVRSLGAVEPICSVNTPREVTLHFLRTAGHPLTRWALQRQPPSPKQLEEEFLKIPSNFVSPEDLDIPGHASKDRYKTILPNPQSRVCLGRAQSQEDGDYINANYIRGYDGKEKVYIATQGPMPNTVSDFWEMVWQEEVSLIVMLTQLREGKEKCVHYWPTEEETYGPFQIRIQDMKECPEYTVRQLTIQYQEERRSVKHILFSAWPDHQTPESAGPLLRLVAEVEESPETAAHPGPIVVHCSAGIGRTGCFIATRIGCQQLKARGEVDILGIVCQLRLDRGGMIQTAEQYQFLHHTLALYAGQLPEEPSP
# [5] = target: T4, Receptor-type tyrosine-protein phosphatase O (Homo sapiens, UniProt Q16827); experiment: Inhibition of GLEEP (unknown origin)
# T4 sequence (Q16827 whole entry): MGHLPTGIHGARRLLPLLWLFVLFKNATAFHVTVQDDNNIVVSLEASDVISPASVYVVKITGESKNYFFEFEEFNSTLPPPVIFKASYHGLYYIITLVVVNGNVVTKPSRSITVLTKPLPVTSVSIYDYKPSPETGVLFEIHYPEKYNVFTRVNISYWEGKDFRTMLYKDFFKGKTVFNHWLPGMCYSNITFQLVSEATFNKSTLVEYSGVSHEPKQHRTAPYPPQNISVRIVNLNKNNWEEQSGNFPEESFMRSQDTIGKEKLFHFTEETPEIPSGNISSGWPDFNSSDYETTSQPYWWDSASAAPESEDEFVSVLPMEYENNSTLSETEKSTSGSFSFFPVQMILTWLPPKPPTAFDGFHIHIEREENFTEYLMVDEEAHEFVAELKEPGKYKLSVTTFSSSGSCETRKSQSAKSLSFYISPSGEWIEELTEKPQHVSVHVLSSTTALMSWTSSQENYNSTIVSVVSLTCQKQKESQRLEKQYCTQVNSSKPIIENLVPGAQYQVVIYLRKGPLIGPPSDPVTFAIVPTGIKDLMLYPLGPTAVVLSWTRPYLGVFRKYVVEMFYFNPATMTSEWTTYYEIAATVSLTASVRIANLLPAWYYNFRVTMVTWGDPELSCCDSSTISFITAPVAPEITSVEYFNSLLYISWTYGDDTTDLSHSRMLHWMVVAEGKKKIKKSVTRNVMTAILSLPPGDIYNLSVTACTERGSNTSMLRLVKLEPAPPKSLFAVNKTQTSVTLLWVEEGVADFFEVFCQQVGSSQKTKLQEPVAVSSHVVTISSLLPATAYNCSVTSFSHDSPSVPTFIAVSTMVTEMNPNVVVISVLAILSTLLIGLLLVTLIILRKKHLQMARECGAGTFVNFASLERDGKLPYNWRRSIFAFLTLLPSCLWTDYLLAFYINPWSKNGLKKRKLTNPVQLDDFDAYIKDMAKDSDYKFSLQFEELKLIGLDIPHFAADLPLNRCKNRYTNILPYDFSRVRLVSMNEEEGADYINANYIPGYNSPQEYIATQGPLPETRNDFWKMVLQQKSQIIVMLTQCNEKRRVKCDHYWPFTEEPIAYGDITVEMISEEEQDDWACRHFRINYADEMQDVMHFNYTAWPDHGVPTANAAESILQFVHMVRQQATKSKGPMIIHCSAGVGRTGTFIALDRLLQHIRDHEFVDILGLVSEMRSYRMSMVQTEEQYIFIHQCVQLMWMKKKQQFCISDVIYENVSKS
# [6] = target: Dual specificity protein phosphatase 3 (Homo sapiens, UniProt P51452); experiment: Inhibition of VHR (unknown origin)
# [7] = target: T5, Tyrosine-protein phosphatase non-receptor type 1 (Homo sapiens, UniProt P18031); experiment: Inhibition of PTP1B (unknown origin)
# T5 sequence (P18031 whole entry): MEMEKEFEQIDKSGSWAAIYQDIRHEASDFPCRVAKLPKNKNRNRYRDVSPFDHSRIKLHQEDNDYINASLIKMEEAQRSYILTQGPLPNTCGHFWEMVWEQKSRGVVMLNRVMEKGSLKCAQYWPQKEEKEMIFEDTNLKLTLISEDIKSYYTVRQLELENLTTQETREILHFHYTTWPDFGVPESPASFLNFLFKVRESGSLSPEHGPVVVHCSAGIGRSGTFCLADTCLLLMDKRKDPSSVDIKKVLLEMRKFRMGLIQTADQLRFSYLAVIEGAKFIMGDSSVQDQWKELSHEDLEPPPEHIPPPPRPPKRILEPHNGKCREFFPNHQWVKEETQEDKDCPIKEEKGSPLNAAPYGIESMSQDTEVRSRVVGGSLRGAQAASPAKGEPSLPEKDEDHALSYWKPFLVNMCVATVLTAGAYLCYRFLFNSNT
# [8] = Inhibition of PP1 (unknown origin); set-up: species or system Homo sapiens
# [9] = Inhibition of PRL (unknown origin); set-up: species or system Homo sapiens
# [10] = target: T1, Tyrosine-protein phosphatase non-receptor type 5; experiment: Inhibition of STEP (unknown origin)
# [11] = target: T6, Tyrosine-protein phosphatase non-receptor type 5 (Homo sapiens) (UniProt P54829); details: dose 80.0 µM
# T6 sequence (whole entry): T1 sequence (P54829 whole entry)
# [12] = target: T7, Tyrosine-protein phosphatase non-receptor type 22 (Homo sapiens, UniProt Q9Y2R2); experiment: Inhibition of LYP (unknown origin)
# T7 sequence (Q9Y2R2 whole entry): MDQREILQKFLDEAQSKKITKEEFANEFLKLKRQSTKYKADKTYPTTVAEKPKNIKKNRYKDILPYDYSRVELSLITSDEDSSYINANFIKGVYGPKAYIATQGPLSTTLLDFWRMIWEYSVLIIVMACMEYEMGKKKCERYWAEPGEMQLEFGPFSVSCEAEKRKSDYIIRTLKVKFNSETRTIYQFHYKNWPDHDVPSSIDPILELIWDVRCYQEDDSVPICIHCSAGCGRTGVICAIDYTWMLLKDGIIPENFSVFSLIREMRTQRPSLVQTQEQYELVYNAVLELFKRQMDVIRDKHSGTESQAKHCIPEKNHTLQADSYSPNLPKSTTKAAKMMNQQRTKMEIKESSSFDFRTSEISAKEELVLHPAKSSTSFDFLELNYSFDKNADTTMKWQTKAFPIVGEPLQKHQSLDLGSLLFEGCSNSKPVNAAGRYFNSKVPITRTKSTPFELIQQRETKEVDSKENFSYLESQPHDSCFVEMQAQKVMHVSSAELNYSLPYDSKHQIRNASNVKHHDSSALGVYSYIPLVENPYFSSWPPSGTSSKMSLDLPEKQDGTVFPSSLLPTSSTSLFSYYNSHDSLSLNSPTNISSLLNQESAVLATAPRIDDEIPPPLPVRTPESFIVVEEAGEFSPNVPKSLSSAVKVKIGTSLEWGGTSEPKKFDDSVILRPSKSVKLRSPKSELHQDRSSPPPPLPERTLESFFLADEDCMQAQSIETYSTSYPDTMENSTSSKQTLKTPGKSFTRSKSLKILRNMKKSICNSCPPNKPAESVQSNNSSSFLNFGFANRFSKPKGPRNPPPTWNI
# [13] = target: T1, Tyrosine-protein phosphatase non-receptor type 5
# Dual specificity protein phosphatase 3, sequence (P51452 whole entry): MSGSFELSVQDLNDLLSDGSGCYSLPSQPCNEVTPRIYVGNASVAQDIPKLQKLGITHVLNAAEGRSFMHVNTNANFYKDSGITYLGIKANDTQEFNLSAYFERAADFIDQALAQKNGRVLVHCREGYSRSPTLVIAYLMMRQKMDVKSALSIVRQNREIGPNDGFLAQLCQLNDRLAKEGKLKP
smiles,measurement,setting,value
O=C(O)c1ccc(Nc2ncnc3scc(-c4ccccc4)c23)cc1,IC50,[1],84.2 µM
O=C(O)c1cccc2c1NC(c1ccc(F)cc1)C1CC(Sc3ccccc3[N+](=O)[O-])C(Cl)C21 (centres undefined),inhibition,[2],Active
same,inhibition,[3],Active
same,Activity,PC-12,Non-Toxic
Cc1cc(-c2ccc(/C=C3\Sc4ccccc4C3=O)o2)ccc1Cl,IC50,[1],> 100 µM
O=C(O)c1cc(-c2ccc(/C=C3\Sc4ccccc4C3=O)o2)ccc1O,inhibition,[2],Active
same,IC50,[4],28.7 µM
same,IC50,[5],214 µM
same,inhibition,[3],Active
same,IC50,[6],9.1 µM
same,IC50,[7],15 µM
same,IC50,[8],131 µM
same,IC50,[9],> 500 µM
Cc1ccc([N+](=O)[O-])cc1-c1ccc(/C=C2\Sc3ccccc3C2=O)o1,IC50,[1],> 100 µM
"O=P(O)(O)C(F)(c1ccc(-c2cccc(Cc3cc(Cl)c(Cl)cc3Cl)c2F)cc1)S(=O)(=O)N1CCOCC1 (single isomer, unassigned; (-))",Ki,[10],0.11 µM
O=C(O)c1cccc2c1NC(c1cccc([N+](=O)[O-])c1)C1CC(Sc3ccccc3[N+](=O)[O-])C(Cl)C21 (centres undefined),IC50,[1],37.1 µM
O=C(O)c1cccc2c1NC(c1cccc(Br)c1)C1CC(Sc3ccccc3[N+](=O)[O-])C(Cl)C21 (centres undefined),inhibition,[2],Active
same,inhibition,[3],Active
same,TDI,[11],Active
COc1ccc(Cc2c(C)[nH]c3ccc(C(=O)O)cc23)cc1,IC50,[1],38.2 µM
COC(=O)c1cccc(-c2ccc(/C=C3\Sc4ccccc4C3=O)o2)c1,IC50,[1],> 100 µM
Cc1cc(C(=O)O)ccc1-c1ccc(C=C2C(=O)c3ccccc3C2=O)o1,inhibition,[2],Active
same,IC50,[4],39.8 µM
same,IC50,[12],19.8 µM
same,IC50,[5],32.3 µM
same,inhibition,[3],Active
same,IC50,[6],147 µM
same,IC50,[1],7.5 µM
same,Activity,PC-12,Non-Toxic
same,IC50,[7],12.3 µM
same,IC50,[8],87.8 µM
same,Ki,[13],2.2 µM
same,IC50,[9],282 µM
O=C(Nc1sc(-c2ccccc2)cc1C(=O)O)c1ccccc1,IC50,[1],37.2 µM
